In the library only some 1.4% were active in any assay of this set; here they are far more common.
hK5 inh: human KLK5 protease inhibitors, primary screen, biochemical, 1536-well | inhibition, % at 5 µM | recombinant hK5, fluorogenic AMC substrate cleavage | 0.59% of 210,000 active | Kallikrein-5 (Homo sapiens), Q9Y337 | AID 873, 2007;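 active = inhibition of 40% or more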;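 note: 0% = enzyme controls without compound and 100% = no-enzyme blanks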
Rce1 inh: yeast Rce1p protease inhibitors, primary screen, biochemical, fluorescence, cell-free homogeneous; CAAX prenyl protease 2 (Saccharomyces cerevisiae (strain ATCC 204508 / S288c)), Q03530; yeast membranes, quenched prenylated peptide cleavage fluorescence; calls only; 0.27% of 290,000 active; AID 2563, 2010;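 active = fall in fluorescence gain of 50% or more versus controls, with final raw signal at or below 3038400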;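 note: plate controls were neutral control wells for no effect and wells lacking membranes for full effect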
thrombin 1536: human alpha-thrombin inhibitors, primary screen, counter-screen for coagulation protease inhibitor project, biochemical, 1536-well, fluorogenic AMC substrate; Prothrombin (Homo sapiens), P00734; Boc-VPR-AMC fluorogenic substrate cleavage; inhibition, % at 5 µM; 0.26% of 220,000 active;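 active = inhibition at or above 40%; inactive = inhibition below 40%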;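 note: 0% = enzyme with no compound and 100% = wells without enzyme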
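Test system: human alpha-thrombin protein / Dosing: one concentration per compound, 5 µM, with 0.2% DMSO / Medium: pH 7.5 Tris-saline with Tween 20 / Benchmarks: no-compound enzyme wells and no-enzyme blanks / Read-out basis: percent inhibition of thrombin substrate cleavage / Timing: reaction at room temperature / Measured by: fluorescence, ex 355 nm, em 460 nm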
FXIIa inh 1536: human FXIIa protease inhibitors, primary screen, biochemical, 1536-well; inhibition, % at 5 µM; AID 800, 2007; 0.3% of 220,000 active; purified FXIIa, Boc-QGR-AMC fluorogenic substrate, 2 h; Coagulation factor XII (Homo sapiens), P00748; in the data active = inhibition above about 40%;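 note: 0% = enzyme with no compound and 100% = blank without enzyme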
Target sequence (P00748 20-372 limits assumed): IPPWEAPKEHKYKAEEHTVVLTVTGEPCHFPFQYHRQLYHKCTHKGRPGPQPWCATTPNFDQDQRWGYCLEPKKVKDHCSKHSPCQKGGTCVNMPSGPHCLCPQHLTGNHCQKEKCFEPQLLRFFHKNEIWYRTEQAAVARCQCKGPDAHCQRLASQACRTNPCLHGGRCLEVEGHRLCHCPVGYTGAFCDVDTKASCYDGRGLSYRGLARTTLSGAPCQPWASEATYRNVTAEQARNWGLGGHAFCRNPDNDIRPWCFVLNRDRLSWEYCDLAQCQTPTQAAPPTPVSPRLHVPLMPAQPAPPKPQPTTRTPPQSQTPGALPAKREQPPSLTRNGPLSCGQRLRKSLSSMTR
Target sequence (P00748 373-615 limits assumed): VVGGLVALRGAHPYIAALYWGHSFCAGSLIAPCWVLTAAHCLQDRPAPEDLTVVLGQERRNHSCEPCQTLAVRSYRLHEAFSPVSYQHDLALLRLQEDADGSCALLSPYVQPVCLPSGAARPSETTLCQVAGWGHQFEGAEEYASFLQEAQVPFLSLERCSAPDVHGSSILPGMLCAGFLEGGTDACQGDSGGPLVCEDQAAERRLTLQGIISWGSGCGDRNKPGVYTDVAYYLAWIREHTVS
Fh CTSL1 inh: Fasciola hepatica cathepsin L1 inhibitors, primary screen, counter-screen for PFM18AAP inhibitor project, biochemical, QFRET, fluorogenic peptide substrate; recombinant F. hepatica cathepsin L1, Z-Leu-Arg-MCA fluorescence; inhibition, % at 5.96 µM; 0.49% of 300,000 active;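 active = inhibition above the mean of all tested compounds plus 3 SD, set per screening campaign, cut at about 17% in these data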;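 note: 0% = plate median of test compound wells and 100% = 1 µM Z-Phe-Ala-diazomethylketone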
FXIa inh 1536: human FXIa protease inhibitors, primary screen, biochemical, 1536-well; purified FXIa, Boc-Glu-Ala-Arg-AMC fluorogenic substrate; inhibition, % at 5 µM; 0.14% of 220,000 active; AID 798, 2007;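 active = inhibition of at least 40%; inactive = inhibition below 40%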;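 note: fluorescence of freed AMC excited at 355 nm; 0% = enzyme without compound and 100% = no enzyme blank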
The depositor's hits bear a star; i = inactive; / = no result given; + = active, no number.

SMILES	hK5 inh	Rce1 inh	thrombin 1536	FXIIa inh 1536	Fh CTSL1 inh	FXIa inh 1536
CCOc1ccc(-c2ncncc2-c2ccc(OC)c(OC)c2)c(O)c1	/	i	/	/	-1	/
COc1ccccc1NC(=O)C1=C(C)Nc2ncnn2C1c1cccs1 (stereo unspecified)	3	i	5	9	-1	7
Oc1ccc(/C=N/N(Cc2ccccc2)c2ccccc2)c(O)c1O	128*	i	28	27	/	29
COc1ccc(OC)c(/C=N/c2c(-c3ccc(O)c(OC)c3)nc3ccccn23)c1	-12	+	1	4	2	-1
CCOC(CNC(=O)c1ccc2c(c1)ncn2-c1ccc(F)c(F)c1)OCC	-4	/	-13	6	-3	-4
O=C(CCl)N1N=C(c2cccs2)CC1c1ccco1 (stereo unspecified)	2	i	-2	7	27*	-4
CC(=O)N1c2ccc(S(=O)(=O)NCC3CCC(C(=O)NC4CCCCC4)CC3)cc2CC1C (stereo unspecified)	/	i	/	/	0	/
CC1=C(C(=O)OCc2ccccc2)C(c2ccsc2)C(C#N)=C(N)O1 (stereo unspecified)	-6	i	-4	-4	-9	-11
CCCCCCn1c(Br)nc2c1c(=O)n(C)c(=O)n2C	-3	i	-6	0	35*	-3
CC(=O)N/C(=C\c1ccccc1)C(=O)OCc1ccccc1	/	i	/	/	-2	/
CO/N=C/c1ccc(Sc2ccccc2N)c([N+](=O)[O-])c1	-3	i	-6	44*	5	-2
O=C(N/N=C/c1cccc(F)c1)c1c(O)c2ccccc2[nH]c1=O	17	i	45*	-4	-6	-14
COc1ccc(Cc2nnc(SCC(=O)N3CCCCC3)o2)cc1	5	i	-4	11	17*	0
O=C(c1ccccc1)n1nc(-c2ccccc2)nc1NCc1ccco1	15	i	73*	10	-4	-1
COc1ccc(C2CC(c3c(-c4ccccc4)c4cc(Cl)ccc4[nH]c3=O)=NN2S(C)(=O)=O)cc1 (stereo unspecified)	-3	i	-1	12	2	-4
CCc1cc(C(=O)N2CCCC(CO)(Cc3ccc(F)cc3)C2)n(C)n1 (stereo unspecified)	/	i	/	/	2	/
Cc1ccc(NC(=O)COC(=O)CCc2ccc(S(=O)(=O)N3CCOCC3)cc2)cc1C	2	i	0	8	-8	-3
CCOC(=O)c1c(C)[nH]c(C)c1C(=O)COC(=O)/C=C/c1cccc(F)c1	52*	i	12	38	-5	8
CCCCOc1ccc(C(=O)OCC(=O)NC2CCCC2)cc1	/	i	/	/	-7	/
Cc1ccn2c(c1)nc(=O)c1cc(S(=O)(=O)N3CCCCC3)ccc12	/	i	/	/	3	/
CC(C)(C)c1ccc(C(=O)Cn2nc(C(=O)O)c3ccccc3c2=O)cc1	44*	i	29	12	2	30
NCCCCCc1nnc(SCC(=O)Nc2cccc(Cl)c2)o1	-11	i	3	20	17*	1
CCCCOc1ccc(-c2nnn(C(C)C(=O)OCC)n2)cc1 (stereo unspecified)	5	i	-1	11	4	4
O=C1c2ccccc2C(=O)N1Cc1cc(Cl)c(O)c([N+](=O)[O-])c1	/	i	/	/	-3	/
CC(=O)c1sc(=S)n(-c2ccccc2)c1C	13	i	14	23	-5	11
SMILES	hK5 inh	Rce1 inh	thrombin 1536	FXIIa inh 1536	Fh CTSL1 inh	FXIa inh 1536
Cc1ccc(C)c(NC(=O)CSc2nnc([C@@H](N)Cc3ccccc3)o2)c1	5	i	-17	-5	18*	2
COc1ccc(NC(=O)C(NC(=O)c2ccc(=O)[nH]c2)c2ccc(C)cc2)cc1 (stereo unspecified)	-16	i	-9	9	1	-4
CC(C)(C)OC(=O)NN1CC(=O)N2Cc3[nH]c4ccccc4c3C[C@H]2C1=O	/	i	/	/	7	/
CC1CCc2[nH]nc(C(=O)O)c2C1 (stereo unspecified)	32	i	78*	5	-4	15
CC(C)(C)c1ccc(C(=O)Nc2ccc(NC(=O)c3ccco3)cc2)cc1	99*	i	0	11	4	11
Cn1c(=O)c2c(nc(SCCN3CCOCC3)n2Cc2ccc(F)cc2)n(C)c1=O	52*	i	10	6	-2	16

Bioassay records: PubChem, several laboratories
